This is an account of results in ChEMBL document CHEMBL1124311, “Synthesis and antiallergy activity of 4-(diarylhydroxymethyl)-1-[3-(aryloxy)propyl]piperidines and structurally related compounds” (J Med Chem, 1989).

Calls of active or inactive are those of the source. The calls are words filed in the database; no cut-off is given here.

The test system of assay [1] is Rattus norvegicus. In words: Oral antiallergy activity in the passive foot anaphylaxis (PFA) model of rat, at a dose of 0.5 (mg/kg); not significantly different from negative control group. In kind it is functional, organism-based.
In assay [2] the test system is Rattus norvegicus. Description: Oral antiallergy activity in the passive foot anaphylaxis (PFA) model of rat, at a dose of 10 (mg/kg); Activity greater than positive control group. The class given is functional, organism-based.
The test system of assay [3] is Rattus norvegicus. In words: Oral antiallergy activity in the passive foot anaphylaxis (PFA) model of rat, at a dose of 1.0 (mg/kg); Activity between positive and negative control groups. In kind it is functional, organism-based.
The subject of assay [4] is Rattus norvegicus. In words: Oral antiallergy activity in the passive foot anaphylaxis (PFA) model of rat, at a dose of 3.16 (mg/kg); Activity between positive and negative control groups. The class given is functional, organism-based.
In assay [5] the test system is Rattus norvegicus. Description: Oral antiallergy activity in the passive foot anaphylaxis (PFA) model of rat, at a dose of 1.0 (mg/kg); not significantly different from negative control group. The class given is functional, organism-based.
The species entered for assay [6] is Rattus norvegicus. Description: Oral antiallergy activity in the passive foot anaphylaxis (PFA) model of rat, at a dose of 3.16; Activity equal to positive control group. In kind it is functional, organism-based.
Assay [7] has as its system Rattus norvegicus. Description: Oral antiallergy activity in the passive foot anaphylaxis (PFA) model of rat, at a dose of 10 (mg/kg); Activity equal to positive control group. In kind it is functional, organism-based.
The species named for assay [8] is Cavia porcellus. In words: Oral antiallergy activity in the guinea pig anaphylaxis (GPA) model of, at a pretreatment time of 5 h. The class given is functional. Conditions: read-out: PD50. The method in brief: (§1)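 Fasted, sensitized Dunkin-Hartley guinea pigs, randomized into control (N = 8) and test (N = 4) groups, dosed by gavage at 10 mL/kg in 0.5% Tween 80 in water; theophylline 100 mg/kg po as reference. At the stated pretreatment time, each animal was exposed to aerosolized 1% (w/v) egg albumin at 10 L air/min for up to 5 min. Protection meant no collapse within 5 min. PD50 was calculated by Litchfield–Wilcoxon.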

The species named for assay [9] is Cavia porcellus. In words: Oral antiallergy activity in the guinea pig anaphylaxis (GPA) model, at a pretreatment time of 1 h. As to conditions: read-out: PD50. The class given is functional. The method in brief: as §1
For assay [10], the target named is T1, Histamine H1 receptor (Cavia porcellus, UniProt P31389). In words: Inhibitory activity against Tritiated [3H]- mepyramine binding to histamine H1 receptor in guinea pig cerebral cortex. In kind it is tissue-based. The essentials: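 Guinea pig (Dunkin-Hartley) cerebral cortex homogenized in cold 50 mM Na-K phosphate pH 7.5, centrifuged at 48000g three times, resuspended 30 mL buffer/g tissue. Six concentrations (1e-5 to 1e-10 M) run in triplicate. IC50 derived by regression of logit % control binding vs log concentration.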

Assay [11] relates to Rattus norvegicus. Description: Oral antiallergy activity in the passive foot anaphylaxis (PFA) model of rat, at a dose of 3.16 (mg/kg); Activity greater than positive control group. The class given is functional, organism-based.
The species named for assay [12] is Cavia porcellus. Description: Oral antiallergy activity in the guinea pig anaphylaxis (GPA) model, at a pretreatment time of 24 h. In kind it is functional. Conditions: read-out: PD50. The method in brief: as §1
Assay [13] deals with Rattus norvegicus. Description: Oral antiallergy activity in the passive foot anaphylaxis (PFA) model of rat, at a dose of 3.16 (mg/kg); Activity equal to positive control group. The class given is functional, organism-based.
For assay [14], the system named is Rattus norvegicus. Description: Oral antiallergy activity in the passive foot anaphylaxis (PFA) model of rat, at a dose of 0.5 (mg/kg); Activity between positive and negative control groups. The class given is functional, organism-based.
Assay [15] is filed under the species Cavia porcellus. Description: Oal antiallergy activity in the guinea pig anaphylaxis (GPA) model, at a pretreatment time of 24 h. In kind it is functional. Conditions: read-out: PD50. The method in brief:
as §1

Assay [16] is filed under the species Cavia porcellus. In words: Oal antiallergy activity in the guinea pig anaphylaxis (GPA) model of, at a pretreatment time of 5 h. The class given is functional. Conditions: read-out: PD50. The essentials:
as §1

Assay [17] concerns the target T1, Histamine H1 receptor. In words: Inhibitory activity against Tritiated [3H]- mepyramine binding to Histamine H1 receptor in guinea pig cerebral cortex. In kind it is tissue-based. The method in brief:
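Guinea pig (Dunkin-Hartley) cerebral cortex homogenised in cold 50 mM Na-K phosphate pH 7.5, washed by repeated 48000g spins, membranes resuspended at 30 mL buffer/g wet tissue. Incubated with 1.5 nM (final) [3H]mepyramine for 20 min at 25 °C. Stopped by cold-buffer washing and GF/B filtration, then scintillation counting. Six concentrations (1e-5 to 1e-10 M) in triplicate. IC50 from regression of logit % control binding vs log concentration.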

In assay [18] the test system is Rattus norvegicus. Description: Oral antiallergy activity in the passive foot anaphylaxis (PFA) model of rat, at a dose of 1.0 (mg/kg);not significantly different from negative control group. The class given is functional, organism-based.
Assay [19] deals with Rattus norvegicus. In words: Oral antiallergy activity in the passive foot anaphylaxis (PFA) model of rat, at a dose of 10 (mg/kg); Not significantly different from negative control group. The class given is functional, organism-based.
In assay [20] the test system is Rattus norvegicus. Description: Oral antiallergy activity in the passive foot anaphylaxis (PFA) model of rat, at a dose of 1.0 (mg/kg). The class given is functional, organism-based.
The subject of assay [21] is Rattus norvegicus. In words: Oral antiallergy activity in the passive foot anaphylaxis (PFA) model of rat, at a dose of 3.16 (mg/kg); - indicates not significantly different from negative control group. The class given is functional, organism-based.
Assay [22] is filed under the species Cavia porcellus. Description: Oral antiallergy activity in the guinea pig anaphylaxis (GPA) model of, at a pretreatment time of 6 h. The class given is functional. As to conditions: read-out: PD50. The essentials:
as §1

The subject of assay [23] is Rattus norvegicus. Description: Oral antiallergy activity in the passive foot anaphylaxis (PFA) model of rat, at a dose of 10 (mg/kg); not significantly different from negative control group. The class given is functional, organism-based.

T1 sequence (P31389 whole entry): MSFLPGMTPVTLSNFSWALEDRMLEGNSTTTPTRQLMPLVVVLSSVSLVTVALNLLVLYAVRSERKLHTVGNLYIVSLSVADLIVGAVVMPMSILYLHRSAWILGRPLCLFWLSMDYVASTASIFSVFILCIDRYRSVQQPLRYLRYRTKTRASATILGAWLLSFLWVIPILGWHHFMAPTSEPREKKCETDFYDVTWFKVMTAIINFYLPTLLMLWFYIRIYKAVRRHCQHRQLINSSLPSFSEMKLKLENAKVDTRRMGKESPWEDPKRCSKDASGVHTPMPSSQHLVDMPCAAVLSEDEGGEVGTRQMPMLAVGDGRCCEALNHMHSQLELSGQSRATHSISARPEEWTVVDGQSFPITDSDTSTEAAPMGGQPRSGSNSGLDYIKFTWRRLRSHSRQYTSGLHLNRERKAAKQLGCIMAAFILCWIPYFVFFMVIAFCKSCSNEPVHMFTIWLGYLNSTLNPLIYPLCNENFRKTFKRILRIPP

On to `COC(=O)CCc1ccc(OCCCN2CCC(C(O)(c3ccc(F)cc3)c3ccc(F)cc3)CC2)cc1`, for which the PFA result in the assay with Rattus norvegicus [1] is “Activity between positive and negative control groups”; with Rattus norvegicus [2], “Activity between positive and negative control groups”; in the assay on Rattus norvegicus [3] it was “Activity between positive and negative control groups”; with Rattus norvegicus [4], “Activity between positive and negative control groups”.

Turning to `Cc1ccc(OCCCN2CCC(C(O)(c3ccc(F)cc3)c3ccc(F)cc3)CC2)cc1`, the PFA entry with Rattus norvegicus [5], in the assay listed under Rattus norvegicus [6] and with Rattus norvegicus [7] was “Activity equal to positive control group” throughout.

The term IC50 denotes the midpoint of a concentration-inhibition curve. Lower therefore signals greater potency. Consider `COC(=O)c1ccc(OCCCN2CCC(C(O)(c3ccc(F)cc3)c3ccc(F)cc3)CC2)cc1`, for which the ED50 in the assay listed under Cavia porcellus [8] stood at 0.32 mg/kg; in the assay filed under Cavia porcellus [9], 0.72 mg/kg; in the assay listed under Cavia porcellus [12] it was 2.04 mg/kg. Moreover, the PFA result in the assay with Rattus norvegicus [1] was “inactive”. Further, the PFA entry in the assay with Rattus norvegicus [3] was “Weak activity”. In addition, the 50% inhibitory concentration (IC50) at Histamine H1 receptor [10] stood at 0.063 µM. In addition, the PFA result in the assay with Rattus norvegicus [11] is “Active”.

In the case of `O=C(O)CCc1ccc(OCCCN2CCC(C(O)(c3ccc(F)cc3)c3ccc(F)cc3)CC2)cc1`, the PFA result with Rattus norvegicus [13] was “Activity between positive and negative control groups”; in the assay with Rattus norvegicus [1], “Activity between positive and negative control groups”; with Rattus norvegicus [2], “Activity between positive and negative control groups”; in the assay on Rattus norvegicus [3], “Activity between positive and negative control groups”.

As for `CCOC(=O)c1ccc(OCCCN2CCC(C(O)(c3ccc(F)cc3)c3ccc(F)cc3)CC2)cc1.Cl`, the ED50 in the assay filed under Cavia porcellus [8] came out at 0.44 mg/kg; in the assay filed under Cavia porcellus [9], 1 mg/kg; in the assay filed under Cavia porcellus [12], 0.37 mg/kg. Moreover, the PFA entry in the assay on Rattus norvegicus [3] and in the assay on Rattus norvegicus [14] was “Weak activity” each time. The same compound gave an IC50 at Histamine H1 receptor [10] of 0.956 µM. The PFA entry in the assay on Rattus norvegicus [11] is “Active”.

Consider `O=c1[nH]c2ccccc2n1CCCN1CCN(C(c2ccccc2)c2ccccc2)CC1` [OXATOMIDE], for which the ED50 stood at 10 mg/kg in the assay filed under Cavia porcellus [15] and 1 mg/kg in the assay filed under Cavia porcellus [16]. For the same compound, at Histamine H1 receptor [17], the half-maximal inhibitory concentration (IC50) worked out at 0.009 µM.

For the compound `COc1cc(C(C)=O)ccc1OCCCN1CCC(C(O)(c2ccc(F)cc2)c2ccc(F)cc2)CC1`, the PFA entry in the assay with Rattus norvegicus [13] and in the assay with Rattus norvegicus [2] was “Active” throughout. Further, the PFA entry with Rattus norvegicus [5] was “inactive”. Moreover, the ED50 in the assay filed under Cavia porcellus [8] came to 0.18 mg/kg; in the assay listed under Cavia porcellus [9] it was 1.78 mg/kg; in the assay listed under Cavia porcellus [12], 0.78 mg/kg. Moreover, the IC50 at Histamine H1 receptor [10] was found to be 0.008 µM.

On to `CS(=O)(=O)Nc1ccc(OCCCN2CCC(C(O)(c3ccc(F)cc3)c3ccc(F)cc3)CC2)cc1`, for which the PFA entry with Rattus norvegicus [2] is “Activity between positive and negative control groups”; in the assay with Rattus norvegicus [18], “Activity between positive and negative control groups”; in the assay with Rattus norvegicus [4], “Activity between positive and negative control groups”.

`COc1cc(C(C)=O)ccc1OCCCN1CCC(C(O)c2ccccc2)CC1` (configuration not stated): the PFA entry in the assay on Rattus norvegicus [19] is “Not significantly different from negative control group”.

As to `O=C(O)c1ccc(OCCCN2CCC(C(O)(c3ccc(F)cc3)c3ccc(F)cc3)CC2)cc1`, the PFA entry with Rattus norvegicus [14] is “Activity between positive and negative control groups”; in the assay on Rattus norvegicus [4] it was “Activity between positive and negative control groups”; in the assay on Rattus norvegicus [20] it was “Activity between positive and negative control groups”.

With `NC(=O)c1ccc(OCCCN2CCC(C(O)(c3ccc(F)cc3)c3ccc(F)cc3)CC2)cc1`, the PFA result was “Activity between positive and negative control groups” in the assay with Rattus norvegicus [1]; “Activity between positive and negative control groups” with Rattus norvegicus [2]; “Activity between positive and negative control groups” with Rattus norvegicus [3]; “Activity between positive and negative control groups” with Rattus norvegicus [4].

Take `COc1cc(C(C)=O)ccc1OCCCN1CCC(C(O)(c2ccccc2)c2ccccc2)CC1`: the PFA entry with Rattus norvegicus [13] and in the assay on Rattus norvegicus [2] was “Active” throughout. The PFA result in the assay on Rattus norvegicus [5] is “inactive”. The ED50 came out at 0.35 mg/kg in the assay listed under Cavia porcellus [8], 0.57 mg/kg in the assay listed under Cavia porcellus [9] and 1.4 mg/kg in the assay filed under Cavia porcellus [12]. In addition, at Histamine H1 receptor [10], the 50% inhibitory concentration (IC50) was 0.042 µM.

Regarding `OC(c1ccc(F)cc1)(c1ccc(F)cc1)C1CCN(CCCCc2ccccc2)CC1`, the PFA result in the assay on Rattus norvegicus [21] is “Not significantly different from negative control group”.

Turning to `CC(C)(C)c1ccc(C(O)CCCN2CCC(C(O)(c3ccccc3)c3ccccc3)CC2)cc1` (configuration not stated) [TERFENADINE], the ED50 in the assay filed under Cavia porcellus [22] turned out to be 3.2 mg/kg; in the assay listed under Cavia porcellus [9] it was 1 mg/kg. The PFA entry with Rattus norvegicus [23] is “inactive”.
